Measured values reported in ChEMBL document CHEMBL1132567, “Structure-activity studies of conantokins as human N-methyl-D-aspartate receptor modulators” (J Med Chem, 1999).
Starred links: 1 amine or outer side, 2 acyl side, 3 side chain; linkers in the order of their positions; H or OH if unused. Positions of bridges follow the written chain, without caps; N, C: chain ends. Non-standard residues stand in square brackets, D forms with d. Residues, ends and D or L forms follow the SMILES beside them. X1 = NC(=O)CC[C@@H](C(=O)[*:2])[C@H](CC(N)=O)N[*:1]; NMeN = CN[C@@H](CC(N)=O)C(=O)O

What was measured:
[1] = biological target: Glutamate [NMDA] receptor; test: The compound was tested for the inhibitory activity against N-methyl-D-aspartate glutamate receptor from mid-frontal region of human brain by measuring spermine-enhanced [3H]- MK-801 binding
Method in brief: (§1)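 Crude synaptosomal membranes from the named human brain region, frozen at -70°C, then washed in water and in 5 mM Tris-HCl pH 7.4. Duplicate tubes at room temperature held membranes (about 0.25 mg/mL protein), 30 μM spermine, 2 nM [3H]MK-801 and peptide at 10^-9–10^-4 M, without added Ca2+ or with 1.5 mM CaCl2. Nonspecific binding was taken with 3 μM unlabeled MK-801. After 45 min, samples were filtered onto GF/B and counted by scintillation.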

[2] = biological target: Glutamate [NMDA] receptor; test: The compound was tested for the inhibitory activity against N-methyl-D-aspartate glutamate receptor from superior temporal region of human brain by measuring spermine-enhanced [3H]- MK-801 binding; method in brief: as §1
[3] = biological target: Glutamate [NMDA] receptor; test: The compound was tested for the inhibitory activity against N-methyl-D-aspartate glutamate receptor from sensorimotor gyri region of human brain by measuring spermine-enhanced [3H]- MK-801 binding; method in brief: as §1

Compound | IC50 [1] | IC50 [2] | IC50 [3]
CC[C@@H](C)[C@H](NC(=O)[C@H](CC(C)C)NC(=O)[C@@H]1CCC(=O)NCCCC[C@H](NC(=O)[C@H](CCC(N)=O)NC(=O)[C@H](CC(C)C)NC(=O)[C@H](CCC(=O)O)NC(=O)[C@H](CCC(=O)O)NC(=O)[C@H](CCC(=O)O)NC(=O)CN)C(=O)N[C@@H](CC(N)=O)C(=O)N[C@H](CCC(N)=O)C(=O)N1)C(=O)N[C@@H](CCCN=C(N)N)C(=O)N[C@@H](CCC(=O)O)C(=O)N[C@@H](CCCCN)C(=O)N[C@@H](CO)C(=O)N[C@@H](CC(N)=O)C(N)=O | 8480 nM |  | 
CC[C@@H](C)[C@H](NC(=O)[C@H](CC(C)C)NC(=O)[C@H](CCC(=O)O)[C@H](CCC(N)=O)NC(=O)[C@H](CC(N)=O)NC(=O)[C@H](CCC(=O)O)NC(=O)[C@H](CCC(N)=O)NC(=O)[C@H](CC(C)C)NC(=O)[C@H](CCC(=O)O)NC(=O)[C@H](CCC(=O)O)NC(=O)[C@H](CCC(=O)O)NC(=O)CN)C(=O)N[C@@H](CCCN=C(N)N)C(=O)N[C@@H](CCC(=O)O)C(=O)N[C@@H](CCCCN)C(=O)N[C@@H](CO)C(=O)N[C@@H](CC(N)=O)C(N)=O | 69 nM | 21 nM | 59 nM
CSCC[C@H](NC(=O)[C@H](CCCCN)NC(=O)[C@H](CCC(N)=O)NC(=O)[C@H](Cc1ccc(O)cc1)NC(=O)[C@H](CCC(=O)O)NC(=O)[C@H](CCC(=O)O)NC(=O)[C@H](CCC(=O)O)NC(=O)CN)C(=O)N[C@@H](CC(C)C)C(=O)N[C@@H](CCC(=O)O)C(=O)N(C)[C@@H](CC(N)=O)C(=O)N[C@@H](CC(C)C)C(=O)N[C@@H](CCCN=C(N)N)C(=O)N[C@@H](CCC(=O)O)C(=O)N[C@@H](C)C(=O)N[C@@H](CCC(=O)O)C(=O)N[C@H](C(=O)N[C@@H](CCCCN)C(=O)N[C@@H](CCCCN)C(=O)N[C@@H](CC(N)=O)C(=O)N[C@@H](C)C(N)=O)C(C)C (H-GEEEYQKMLE[NMeN]LREAEVKKNA-NH2) | 125 nM |  | 
CC[C@H](C)[C@H](NC(=O)[C@H](CC(C)C)NC(=O)[C@H](CCC(=O)O)NC(=O)[C@H](CCC(N)=O)NC(=O)[C@H](CC(N)=O)NC(=O)[C@H](C)NC(=O)[C@H](CCC(N)=O)NC(=O)[C@H](CC(C)C)NC(=O)[C@H](CCC(=O)O)NC(=O)[C@H](CCC(=O)O)NC(=O)[C@H](CCC(=O)O)NC(=O)CN)C(=O)N[C@@H](CCCN=C(N)N)C(=O)N[C@@H](CCC(=O)O)C(=O)N[C@@H](CCCCN)C(=O)N[C@@H](CO)C(=O)N[C@@H](CC(N)=O)C(N)=O | 3360 nM | 1680 nM | 766 nM
CC[C@H](C)[C@H](NC(=O)[C@H](CC(C)C)NC(=O)[C@H](CCC(=O)O)NC(=O)[C@H](CCC(N)=O)NC(=O)[C@H](CC(N)=O)NC(=O)[C@H](CCCCN)NC(=O)[C@H](CCC(N)=O)NC(=O)[C@H](CC(C)C)NC(=O)[C@H](CCC(=O)O)NC(=O)[C@H](CCC(=O)O)NC(=O)[C@H](CCC(=O)O)NC(=O)CN)C(=O)N[C@@H](CCCN=C(N)N)C(=O)N[C@@H](CCC(=O)O)C(=O)N[C@@H](CCCCN)C(=O)N[C@@H](CO)C(=O)N[C@@H](CC(N)=O)C(N)=O | 11000 nM |  | 
CC[C@H](C)[C@@H]1NC(=O)[C@H](CC(C)C)NC(=O)[C@@H](NC(=O)[C@H](CCC(N)=O)[C@H](CC(N)=O)NC(=O)[C@H](C)NC(=O)[C@H](CCC(N)=O)NC(=O)[C@H](CC(C)C)NC(=O)[C@H](CCC(=O)O)NC(=O)[C@H](CCC(=O)O)NC(=O)[C@H](CCC(=O)O)NC(=O)CN)CCC(=O)NCCCC[C@@H](C(=O)N[C@@H](CCC(=O)O)C(=O)N[C@@H](CCCCN)C(=O)N[C@@H](CO)C(=O)N[C@@H](CC(N)=O)C(N)=O)NC1=O (H-GEEELQA[X1]ELIKEKSN-NH2; lactam 9-12) | > 20000 nM |  | 
H-GEEELQEN-NH2 | 94 nM | 23 nM | 58 nM
H-GEEEYQANQELIREKSN-NH2 | 546 nM | 570 nM | 475 nM
H-GEEEYQKNQELIREKSN-NH2 | 99 nM | 56 nM | 47 nM
H-GEEELQEDQELIREKSD-NH2 | 20 nM | 9 nM | 18 nM
